Assay [1] concerns C. albicans CaCi-2 growth, Alamar Blue fluorescence, 48 h. Kind of assay: C. albicans isolate growth inhibitors, no fluconazole added – CaCi-2 strain, plate reader, dry powder, dose response (AID 602190). Put shortly: (§1)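 Assay system: Candida albicans strain CaCi-2, a fluconazole-resistant clinical isolate; amount: fungal inoculum at starting OD600 of 0.00015; buffer or medium: RPMI 1640 with MOPS, uridine, glucose; incubation: 48 h static exposure at 37 °C, 2 h Alamar Blue; measure: growth inhibition from lowered fluorescence; signal: Alamar Blue fluorescence reporting fungal metabolic activity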

Assay in assay [2]: as above
The note with it: C. albicans CaCi-2 growth, Alamar Blue fluorescence, 48 h; at 26 µM (top of the series). Put shortly: as §1

Inconclusive results are not listed. Activity calls are given as the source filed them.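 Rule for the calls: active = compound whose fitted half-maximal concentration, in every repeat run, is at most twice the top dose tested; inconclusive = repeat runs disagree, or a flat or poor curve fit; inactive = every repeat run called inactive.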

Turning to `O=C(Oc1c(Cl)cc(Cl)c2cccnc12)c1ccco1`, the AC50 in assay [1] is 0.708 µM.
With `O=C(Nc1nc(-c2ccccn2)cs1)c1ccc(Cl)s1`, in assay [1], the AC50 was 6.89 µM.
For `O=C(Nc1nnc(-c2ccc3c(c2)CCCC3)o1)c1ccc(Cl)cc1Cl`, in assay [1], the AC50 was 17.9 µM.
For the molecule `CCOC(=O)N1C(=O)C2(CCCCC2)N(c2ccc(C)cc2)C1=S`, in assay [1], the AC50 was 4.29 µM.
As for `C=CCNC(=S)N/N=C(\C)c1ccccn1`, the activity change, negative = inhibition in assay [2] was -68% (inactive).
As to `O=C(Nc1nc(-c2ccccc2)cs1)c1ccc(Br)s1`, the activity change, negative = inhibition in assay [2] is -11.8% (inactive).
For `O=C(Nc1nnc(-c2ccc3c(c2)CCCC3)o1)c1ccccc1`, the AC50 in assay [1] was 17.6 µM.
For `Oc1c(C(c2ccccc2Cl)N2CCCCC2)ccc2cccnc12` (stereo unspecified), the AC50 in assay [1] was 8.88 µM.
On the same count and under the same terms, to `Oc1c(CN2CCN(c3ccccc3)CC2)cc(Cl)c2cccnc12` belongs 2.72 µM.
With `O=C(Nc1nc(-c2ccccn2)cs1)c1ccccc1`, the activity change, negative = inhibition in assay [2] is 6.07% (inactive).
Take `Oc1c(CN2CCc3ccccc3C2)cc(Cl)c2cccnc12`: the AC50 in assay [1] was 1.57 µM.
In the case of `C/C(=N\NC(=O)c1cc2ccccc2cc1O)c1ccccn1`, in assay [1], the AC50 was 6.11 µM.
For `Cc1cc(C)n(-c2nc3ccccc3c(=O)n2OCC#N)n1`, in assay [1], the AC50 was 6.87 µM.
Turning to `O=C(Nc1nc(-c2ccccn2)cs1)c1ccc(Br)s1`, the AC50 in assay [1] was 5.53 µM.
As to `Oc1c(C(c2ccc(Cl)cc2)N2CCCC2)ccc2cccnc12` (stereo unspecified), the AC50 in assay [1] is 5.03 µM.
As for `O=C(NNC(=S)Nc1ccc(Cl)c(Cl)c1)c1ccccn1`, the AC50 in assay [1] was 13 µM.
In the case of `Cc1ccc(C(=O)Nc2nnc(-c3ccccc3)o2)cc1C`, the activity change, negative = inhibition in assay [2] was -9.38% (inactive).
`CN1CCN(C(c2ccc(C(F)(F)F)cc2)c2ccc3cccnc3c2O)CC1` (stereo unspecified): in assay [1], the AC50 was 4.75 µM.
Consider `NC(=O)c1cccc(C(=O)Nc2nc(-c3ccc4c(c3)CCCC4)cs2)c1`, for which the activity change, negative = inhibition in assay [2] is 4.94% (inactive).
The same measure, in the same setting: to `O=C(Nc1nc(-c2ccc3c(c2)CCCC3)cs1)c1ccccc1` belongs -18.1% (inactive).
`Cc1ccc(-c2nc3c(Cl)cc(Cl)cc3c(=O)n2O)cc1`: the activity change, negative = inhibition in assay [2] is -45% (inactive).

For the origin of these results see PubChem BioAssay AID602190 (Broad Institute, 2012).
